# Reference: ChEMBL document CHEMBL1134988, “Prodrugs of 4'-demethyl-4-deoxypodophyllotoxin: synthesis and evaluation of the antitumor activity” (2002)
# pEC50: −log10 of the molar value. Active and inactive are the calls of the source. The calls are words filed in the database; no cut-off is given here.
# What was measured:
# [1] = tested on: SK-MEL-2; experiment: In vitro cytotoxicity against SK-MEL-2 (human melanoma) cell line.; assay type: functional; conditions: read-out: ED50 (the source's name)
# [2] = tested on: A549; experiment: In vitro cytotoxicity against A549 (human lung carcinoma) cell line.; assay type: functional; conditions: read-out: ED50 (the source's name)
# [3] = tested on: MCF7; experiment: In vitro cytotoxicity against MCF-7 (human breast carcinoma) cell line.; assay type: functional; conditions: read-out: ED50 (the source's name)
# [4] = tested on: Mus musculus; experiment: Antitumor activity against Lewis lung carcinoma (LLC) cells transplanted s.c. into the auxiliary region of the BDF1 mice at a formulable dose of 0.06 mmol/kg/day; assay type: functional
# How it was run: (§1)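 LLC cells implanted sc in the axillary region of BDF1 mice. Dosing began 24 h later: ip injection on days 1, 5 and 9 in 5% DMSO/15% Cremophore in saline. Tumour length and width measured on day 17, with TV = L×W²/2. IR (%) = (mean control TV − mean treated TV)/mean control TV × 100.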
# [5] = tested on: Mus musculus; experiment: Antitumor activity against Lewis lung carcinoma (LLC) cells transplanted s.c. into the auxiliary region of the BDF1 mice at a formulable dose of 0.06 mmol/kg/day; Not active; assay type: functional, organism-based; how it was run: as §1
# [6] = tested on: Mus musculus; experiment: Antitumor activity against Lewis lung carcinoma (LLC) cells transplanted s.c. into the auxiliary region of the BDF1 mice at a maximum tolerated dose of 0.36 mmol/kg/day; assay type: functional
# How it was run: (§2)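 BDF1 mice carried sc LLC grafts in the axillary region. Starting 24 h after implantation, doses were given ip on days 1, 5 and 9. Tumour length and width were measured on day 17 and TV = L×W²/2. Inhibition rate (%) was the reduction in mean TV relative to the control group.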
# [7] = tested on: Mus musculus; experiment: Antitumor activity against Lewis lung carcinoma (LLC) cells transplanted s.c. into the auxiliary region of the BDF1 mice at a maximum tolerated dose of 0.42 mmol/kg/day; assay type: functional; how it was run: as §2
# [8] = tested on: Mus musculus; experiment: Antitumor activity against Lewis lung carcinoma (LLC) cells transplanted s.c. into the auxiliary region of the BDF1 mice at a maximum tolerated dose of 0.3 mmol/kg/day; assay type: functional; how it was run: as §2
# [9] = tested on: Mus musculus; experiment: Antitumor activity against Lewis lung carcinoma (LLC) cells transplanted s.c. into the auxiliary region of the BDF1 mice at a maximum tolerated dose of 0.06 mmol/kg/day; assay type: functional; how it was run: as §2
Compound,pEC50 [1],pEC50 [2],pEC50 [3],Inhibition rate [4],Inhibition rate [5],Inhibition rate [6],Inhibition rate [7],Inhibition rate [8],Inhibition rate [9]
COc1cc([C@@H]2c3cc4c(cc3C[C@H]3COC(=O)[C@@H]32)OCO4)cc(OC)c1OC(=O)OCCCl,7.14,7.04,7.06,–,–,–,–,–,–
COc1cc([C@@H]2c3cc4c(cc3[C@@H](O[C@@H]3O[C@@H]5CO[C@@H](C)O[C@H]5[C@H](O)[C@H]3O)[C@H]3COC(=O)[C@H]23)OCO4)cc(OC)c1O [ETOPOSIDE],–,5.72,–,78%,–,–,–,–,–
COc1cc([C@@H]2c3cc4c(cc3C[C@H]3COC(=O)[C@@H]32)OCO4)cc(OC)c1OC(=O)Nc1ccc(F)cc1,7.11,7.07,7.12,69%,–,–,–,–,–
COc1cc([C@@H]2c3cc4c(cc3C[C@H]3COC(=O)[C@@H]32)OCO4)cc(OC)c1OC(=O)NC(C)C,6.78,6.82,6.78,–,inactive,–,–,–,–
COc1ccc(NC(=O)Oc2c(OC)cc([C@@H]3c4cc5c(cc4C[C@H]4COC(=O)[C@@H]43)OCO5)cc2OC)cc1,7.05,7.02,7.03,–,inactive,–,–,–,–
COc1cc([C@@H]2c3cc4c(cc3C[C@H]3COC(=O)[C@@H]32)OCO4)cc(OC)c1OC(=O)NCCO,7.23,7.21,7.34,95%,–,–,–,–,–
COc1cc([C@@H]2c3cc4c(cc3C[C@H]3COC(=O)[C@@H]32)OCO4)cc(OC)c1OC(=O)[C@@H](N)Cc1ccccc1,7.23,7.06,7.14,–,–,80%,–,–,–
COc1cc([C@@H]2c3cc4c(cc3C[C@H]3COC(=O)[C@@H]32)OCO4)cc(OC)c1OC(=O)CCCCCCCN,7.21,7.13,7.16,–,–,–,80%,–,–
COc1cc([C@@H]2c3cc4c(cc3C[C@H]3COC(=O)[C@@H]32)OCO4)cc(OC)c1OC [DESOXYPODOPHYLLOTOXIN],7.85,7.64,7.96,59%,–,–,–,–,–
COc1cc([C@@H]2c3cc4c(cc3C[C@H]3COC(=O)[C@@H]32)OCO4)cc(OC)c1O [4'-DEMETHYLDEOXYPODOPHYLLOTOXIN],7.92,7.82,7.74,13%,–,–,–,–,–
COc1cc([C@@H]2c3cc4c(cc3C[C@H]3COC(=O)[C@@H]32)OCO4)cc(OC)c1OC(=O)CN,7.47,7.92,7.51,–,–,–,–,33%,–
CCNC(=O)Oc1c(OC)cc([C@@H]2c3cc4c(cc3C[C@H]3COC(=O)[C@@H]32)OCO4)cc1OC,6.84,6.88,6.85,–,inactive,–,–,–,–
COc1cc([C@@H]2c3cc4c(cc3C[C@H]3COC(=O)[C@@H]32)OCO4)cc(OC)c1OC(=O)CCCCCN,7.11,7.05,7.14,–,–,–,–,–,89%
COc1cc([C@@H]2c3cc4c(cc3C[C@H]3COC(=O)[C@@H]32)OCO4)cc(OC)c1OC(=O)CCN,7.10,7.01,7.08,–,–,–,–,85%,–
COc1cc([C@@H]2c3cc4c(cc3C[C@H]3COC(=O)[C@@H]32)OCO4)cc(OC)c1OC(=O)[C@H](C)N,8.05,7.66,7.96,–,–,–,–,41%,–
COc1cc([C@@H]2c3cc4c(cc3C[C@H]3COC(=O)[C@@H]32)OCO4)cc(OC)c1OCc1ccc(N)cc1,6.82,6.94,7.00,–,–,–,–,80%,–
COc1cc([C@@H]2c3cc4c(cc3C[C@H]3COC(=O)[C@@H]32)OCO4)cc(OC)c1OC(=O)NC1CCCCC1,6.82,6.79,6.71,–,inactive,–,–,–,–
COc1cc([C@@H]2c3cc4c(cc3C[C@H]3COC(=O)[C@@H]32)OCO4)cc(OC)c1OC(=O)CCCN,7.04,7.04,7.05,–,–,85%,–,–,–
